Assay [1] relates to HCT-116. Description: Antitumor activity against human HCT-116 cells xenografted in nude mouse assessed as decrease tumor volume at 75 mg/kg, iv administered once per week measured after 29 days. It is filed as functional, organism-based. Conditions: time 29.0 day. Put shortly:
(§1)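 Female BALB/c nu/nu mice (19–21 g) received 0.1 mL of HCT116 suspension (1 × 10^7 viable cells/mL, Hanks' buffer) s.c. At day 20 (tumours ~100 mm3), they were randomised into groups of eight. Dosing was i.v. via lateral tail vein at 10 mL/kg for 29 days. Blinded caliper volumes (L × W² × π/6) were taken every 2–4 days. Comparison to […] vehicle controls used one-way ANOVA/Dunnett; log-volume slopes gave growth rate.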

The subject of assay [2] is HCT-116. Description: Antitumor activity against human HCT-116 cells xenografted in nude mouse assessed as decrease tumor growth at 75 mg/kg, iv administered once per week measured after 29 days. It is filed as functional, organism-based. Conditions: time 29.0 day. Put shortly:
as §1
For orientation: Xenograft models place foreign cells or tissue in a host animal.

The source made the active and inactive calls. The calls are words filed in the database; no cut-off is given here.

As to `O=c1[nH]cc(F)c(=O)[nH]1`, the outcome in the assay with HCT-116 [1] and with HCT-116 [2] was Active.
